Measurements: ChEMBL document CHEMBL3421617, “Synthesis of selenazolopyridine derivatives with capability to induce apoptosis in human breast carcinoma MCF-7 cells through scavenge of intracellular ROS” (Eur J Med Chem, 2015)
Calls of active or inactive are those of the source. The rule behind the calls is not given here.

What was measured:
MCF7 [1] = experiment: Cytotoxicity against human MCF7 cells assessed as cell viability after 72 hrs by MTT assay; format: functional, cell-based; conditions: for IC50: MCF7, 72 h
Summary of the method: (§1)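 Cells obtained from ATCC; human normal liver L02 included as the non-cancer line. Cells treated with various concentrations for 72 h. Viability read by MTT assay and IC50 values calculated from the concentration series.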

HepG2 = experiment: Cytotoxicity against human HepG2 cells assessed as cell viability after 72 hrs by MTT assay; format: functional, cell-based; conditions: HepG2, 72 h; summary of the method: as §1
[2] = Cytotoxicity against human L02 cells assessed as cell viability after 72 hrs by MTT assay; format: cell-based; conditions: L02, 72 h; summary of the method: as §1
MCF7 [3] = experiment: Cell cycle arrest in human MCF7 cells assessed as cells at Sub-G1 phase at 20 uM by flow cytometry (reference value: 3.3%); format: functional
MCF7 [4] = experiment: Cell cycle arrest in human MCF7 cells assessed as cells at G0/G1 phase at 20 uM by flow cytometry (reference value: 41.9%); format: functional
MCF7 [5] = experiment: Cell cycle arrest in human MCF7 cells assessed as cells at S phase at 20 uM by flow cytometry (reference value: 16.6%); format: functional
MCF7 [6] = experiment: Cell cycle arrest in human MCF7 cells assessed as cells at G2/M phase at 20 uM by flow cytometry (reference value: 41.5%); format: functional
MCF7 [7] = experiment: Cell cycle arrest in human MCF7 cells assessed as cells at Sub-G1 phase at 30 uM by flow cytometry (reference value: 3.3%); format: functional
MCF7 [8] = experiment: Cell cycle arrest in human MCF7 cells assessed as cells at G0/G1 phase at 30 uM by flow cytometry (reference value: 41.9%); format: functional
MCF7 [9] = experiment: Cell cycle arrest in human MCF7 cells assessed as cells at S phase at 30 uM by flow cytometry (reference value: 16.6%); format: functional
MCF7 [10] = experiment: Cell cycle arrest in human MCF7 cells assessed as cells at G2/M phase at 30 uM by flow cytometry (reference value: 41.5%); format: functional
MCF7 [11] = experiment: Cell cycle arrest in human MCF7 cells assessed as cells at Sub-G1 phase at 40 uM by flow cytometry (reference value: 3.3%); format: functional
MCF7 [12] = experiment: Cell cycle arrest in human MCF7 cells assessed as cells at G0/G1 phase at 40 uM by flow cytometry (reference value: 41.9%); format: functional
MCF7 [13] = experiment: Cell cycle arrest in human MCF7 cells assessed as cells at S phase at 40 uM by flow cytometry (reference value: 16.6%); format: functional
MCF7 [14] = experiment: Cell cycle arrest in human MCF7 cells assessed as cells at G2/M phase at 40 uM by flow cytometry (reference value: 41.5%); format: functional
MCF7 [15] = experiment: Cell cycle arrest in human MCF7 cells assessed as cells at Sub-G1 phase by flow cytometry; format: functional, cell-based
MCF7 [16] = experiment: Inhibition of intracellular ROS production in human MCF7 cells assessed as decrease in DHE fluorescence intensity after 30 mins; format: functional, cell-based
Summary of the method: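 MCF-7 cells loaded with 10 µM DHE in PBS for 30 min, then exposed to different concentrations of compound. Intracellular ROS followed as DHE fluorescence on a microplate reader, excitation 300 nm and emission 610 nm, over 30 min.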

MCF7 [17] = experiment: Inhibition of intracellular ROS production in human MCF7 cells assessed as decrease in DHE fluorescence intensity at 80 uM after 30 mins by fluorescence microscopy; format: functional, cell-based
Summary of the method: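 Cells loaded with DHE (10 µM) in a culture dish at 37 °C for 30 min, then treated at 80 µM. Imaged at once by fluorescence microscopy, with red DHE fluorescence followed for 30 min.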

[18] = Antioxidant activity assessed as ABTS radical scavenging activity; format: physicochemical; conditions: TDE = time-dependent effect
[19] = Antioxidant activity assessed as DPPH free radical scavenging activity; format: physicochemical; conditions: TDE = time-dependent effect

Question: Which IC50 (MCF7 [1]) does the source give for `Cc1ccccc1Nc1nc2cccnc2[se]1` here?
Answer: The IC50 was 52.5 µM.

Question: And the IC50 (HepG2)?
Answer: Its IC50 is 507 µM.

Question: And the IC50 [2]?
Answer: Its IC50 is 121 µM.

Question: For `Cc1ccc(Nc2nc3cccnc3[se]2)cc1C`, which IC50 (MCF7 [1]) is on record?
Answer: Its IC50 is 202 µM.

Question: And the IC50 (HepG2)?
Answer: Its IC50 is 145 µM.

Question: And the IC50 [2]?
Answer: The IC50 was 182 µM.

Question: For `c1ccc(Nc2nc3cccnc3[se]2)cc1`, which inhibition (MCF7 [1]) is on record?
Answer: The inhibition was “Dose-dependent effect”.

Question: What about the IC50 (MCF7 [1]) of the same compound?
Answer: Its IC50 is 22.5 µM.

Question: What about the IC50 (HepG2) of the same compound?
Answer: The IC50 was 57.1 µM.

Question: What about the IC50 [2] of the same compound?
Answer: Its IC50 is 164 µM.

Question: And the Activity (MCF7 [3])?
Answer: Its Activity is 27.1%.

Question: What about the Activity (MCF7 [4]) of the same compound?
Answer: Its Activity is 58.2%.

Question: And the Activity (MCF7 [5])?
Answer: The Activity was 34.3%.

Question: And the Activity (MCF7 [6])?
Answer: Its Activity is 7.5%.

Question: What about the Activity (MCF7 [7]) of the same compound?
Answer: Its Activity is 36.7%.

Question: And the Activity (MCF7 [8])?
Answer: The Activity was 50.5%.

Question: And the Activity (MCF7 [9])?
Answer: Its Activity is 22.3%.

Question: And the Activity (MCF7 [10])?
Answer: The Activity was 20.3%.

Question: What about the Activity (MCF7 [11]) of the same compound?
Answer: The Activity was 58.3%.

Question: What about the Activity (MCF7 [12]) of the same compound?
Answer: The Activity was 50.8%.

Question: What about the Activity (MCF7 [13]) of the same compound?
Answer: The Activity was 25.8%.

Question: And the Activity (MCF7 [14])?
Answer: Its Activity is 13.4%.

Question: What about the Activity (MCF7 [15]) of the same compound?
Answer: Its Activity is “Dose-dependent effect”.

Question: What about the inhibition (MCF7 [16]) of the same compound?
Answer: The inhibition was “Dose-dependent effect”.

Question: And the inhibition (MCF7 [17])?
Answer: The inhibition was “Active”.

Question: And the Activity [18]?
Answer: Its Activity is “tde”.

Question: And the Activity [19]?
Answer: The Activity was “tde”.

Question: Which results are given for `Cc1ccc(Nc2nc3cccnc3[se]2)cc1`?
Answer: IC50 (MCF7 [1]): 91.5 µM; IC50 (HepG2): 235 µM; IC50 [2]: 207 µM

Question: Which IC50 (MCF7 [1]) does the source give for `Brc1ccccc1Nc1nc2cccnc2[se]1` here?
Answer: Its IC50 is 185 µM.

Question: What about the IC50 (HepG2) of the same compound?
Answer: Its IC50 is 74.2 µM.

Question: And the IC50 [2]?
Answer: Its IC50 is 169 µM.

Question: With `Clc1ccccc1Nc1nc2cccnc2[se]1` as the compound, how does the IC50 (MCF7 [1]) read?
Answer: Its IC50 is 43.3 µM.

Question: What about the IC50 (HepG2) of the same compound?
Answer: Its IC50 is 181 µM.

Question: What about the IC50 [2] of the same compound?
Answer: Its IC50 is 84.6 µM.

Question: Which results are given for `Cc1cccc(Nc2nc3cccnc3[se]2)c1`?
Answer: IC50 (MCF7 [1]): 56.4 µM; IC50 (HepG2): 56.7 µM; IC50 [2]: 54.3 µM
